From ChEMBL document CHEMBL4130438, “6,7-Seco-ent-Kauranoids Derived from Oridonin as Potential Anticancer Agents” (J Nat Prod, 2017)
Calls of active or inactive are those of the source. No cut-off for these calls is given here.

Columns and labels:
[1] = tested on: MGC-803; assay: Antiproliferative activity against human MGC803 cells after 72 hrs by MTT assay; type: functional, cell-based; conditions: MGC-803, 72 h
Outline: (§1)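 Cells pre-incubated 24 h at 37 °C, 5% CO2 in 96-well plates, then exposed to a range of compound concentrations (DMSO ≤0.25%) for 72 h. Viable cells read by MTT colour at 570 nm. Performed in quadruplicate, repeated three times. IC50 reported as means ± SD, n = 3.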

[2] = tested on: Bel-7402; assay: Antiproliferative activity against human Bel7402 cells after 72 hrs by MTT assay; type: functional, cell-based; conditions: Bel-7402, 72 h; outline: as §1
[3] = tested on: MCF7; assay: Antiproliferative activity against human MCF7 cells after 72 hrs by MTT assay; type: functional, cell-based; conditions: MCF7, 72 h; outline: as §1
[4] = tested on: K562; assay: Antiproliferative activity against human K562 cells after 72 hrs by MTT assay; type: functional, cell-based; conditions: K562, 72 h; outline: as §1
[5] = tested on: H22; assay: Antitumor activity against […] cells xenografted in ICR mouse assessed as inhibition of tumor volume at 20 mg/kg, iv qd administered for 14 consecutive days measured every 2 days relative to control; type: functional; conditions: 14 days
Outline: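 Male ICR mice, five weeks old, implanted s.c. in the right flank with 1 × 10^6 H22 cells. After 7 days, randomised into groups of eight. Given i.v. once daily for 14 days, 10 or 20 mg/kg in 10% DMF/2% poloxamer/88% saline; negative controls received 0.9% saline i.v., positive control 20 mg/kg oridonin. Body weight and tumour volume (L × W²/2) recorded every 2 days. Tumours excised and weighed at sacrifice; inhibition (%) = (1 − treated/control mean tumour weight) × 100.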

[6] = species on record: Homo sapiens; assay: Antiproliferative activity against human KB/CP4 cells after 48 hrs by MTT assay; type: functional, cell-based
[7] = tested on: KB 3-1; assay: Antiproliferative activity against human KB-3-1 cells after 48 hrs by MTT assay; type: functional, cell-based
[8] = tested on: MCF7; assay: Cytotoxicity against human MCF7 cells assessed as decrease in cell viability after 24 hrs by LDH release assay; type: functional, cell-based
Outline: (§2)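 MCF-7 and Bel-7402 cells seeded at ~5 × 10^3 per well for 24 h, then exposed to compounds. LDH released into the medium measured with CytoTox-ONE reagent (10 min, ambient temperature) followed by stop solution. Fluorescence read at ex 560/em 590 nm.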

[9] = tested on: Bel-7402; assay: Cytotoxicity against human Bel7402 cells assessed as decrease in cell viability after 24 hrs by LDH release assay; type: functional, cell-based; outline: as §2

Row | IC50 [1] [nM] | IC50 [2] [nM] | IC50 [3] [nM] | IC50 [4] [nM] | Structure (SMILES) | inhibition in vivo at 20 mg/kg [5] [%] | Activity [6] | Activity [7] | Activity [8] | Activity [9]
1 | 950 | 570 | 1000 | 630 | C=C1C(=O)[C@@]23C(=O)OC[C@]4(C=CCC(C)(C)[C@H]4C=O)[C@@H]2CC[C@@H]1[C@H]3OC(C)=O |  |  |  |  | 
2 | 4300 | 2200 | 3300 | 5500 | C=C1C(=O)[C@@]23C(=O)OC[C@]4(C=CCC(C)(C)[C@H]4C=O)[C@@H]2CC[C@@H]1[C@H]3OC(=O)CCCC |  |  |  |  | 
3 | 2400 | 3600 | 1100 | 550 | C=C1C(=O)[C@@]23C(=O)OC[C@]4(C=CCC(C)(C)[C@H]4C=O)[C@@H]2CC[C@@H]1[C@H]3OC(=O)c1cccc(C)c1 |  |  |  |  | 
4 | 3900 | 2700 | 3900 | 3200 | C=C1C(=O)[C@]23[C@H](O)[C@H]1CC[C@H]2[C@@]12CO[C@@]3(O)[C@@H](O)[C@@H]1C(C)(C)CC[C@@H]2OS(C)(=O)=O |  |  |  |  | 
5 | 2900 | 5100 | 2200 | 1400 | C=C1C(=O)[C@@]23C(=O)OC[C@]4(C=CCC(C)(C)[C@H]4C=O)[C@@H]2CC[C@@H]1[C@H]3OC(=O)/C=C/c1cccc([N+](=O)[O-])c1 |  |  |  |  | 
6 | 1300 | 840 | 1200 | 780 | C=C1C(=O)[C@@]23C(=O)OC[C@]4(C=CCC(C)(C)[C@H]4C=O)[C@@H]2CC[C@@H]1[C@H]3OC(=O)c1ccco1 |  |  |  |  | 
7 | > 10000 | 4600 | > 10000 | > 10000 | C=C1C(=O)[C@@]23C(=O)OC[C@]4([C@@H]5O[C@@H]5CC(C)(C)[C@H]4C=O)[C@@H]2CC[C@@H]1[C@H]3O |  |  |  |  | 
8 | 8800 | 3800 | 9500 | 1200 | C=C1C(=O)[C@@]23C(=O)OC[C@]4([C@@H](OS(C)(=O)=O)CCC(C)(C)[C@H]4C=O)[C@@H]2CC[C@@H]1[C@H]3OS(C)(=O)=O |  |  |  |  | 
9 | 3200 | 2200 | 3700 | 4500 | C=C1C(=O)[C@@]23C(=O)OC[C@]4([C@@H](OS(C)(=O)=O)CCC(C)(C)[C@H]4C=O)[C@@H]2CC[C@@H]1[C@H]3OC(=O)CCCC |  |  |  |  | 
10 | 7300 | 7100 | 3400 | 1200 | C=C1C(=O)[C@@]23C(=O)OC[C@]4(C=CCC(C)(C)[C@H]4C=O)[C@@H]2CC[C@@H]1[C@H]3OC(=O)CC |  |  |  |  | 
11 | 7300 | > 10000 | 6400 | 1000 | C=C1C(=O)[C@@]23C(=O)OC[C@]4(C=CCC(C)(C)[C@H]4C=O)[C@@H]2CC[C@@H]1[C@H]3OC(=O)c1ccc([N+](=O)[O-])cc1 |  |  |  |  | 
12 | 4500 | > 10000 | 9100 | 5100 | C=C1C(=O)[C@]23[C@H](O)[C@H]1CC[C@H]2[C@@]12CO[C@]3(O)[C@@H](O)[C@@H]1C(C)(C)CC[C@@H]2O [ORIDONIN] | 51.2 |  |  |  | 
13 | 4500 | 3100 | 5500 | 6200 | C=C1C(=O)[C@@]23C(=O)OC[C@]4([C@@H](OS(C)(=O)=O)CCC(C)(C)[C@H]4C=O)[C@@H]2CC[C@@H]1[C@H]3OC(=O)c1ccc(F)cc1 |  |  |  |  | 
14 | 2800 | 1300 | 2000 | 1900 | C=C1C(=O)[C@@]23C(=O)OC[C@]4(C=CCC(C)(C)[C@H]4C=O)[C@@H]2CC[C@@H]1[C@H]3OS(C)(=O)=O |  |  |  |  | 
15 | 3400 | 1100 | 2900 | 1700 | C=C1C(=O)[C@@]23C(=O)OC[C@]4([C@@H](OS(C)(=O)=O)CCC(C)(C)[C@H]4C=O)[C@@H]2CC[C@@H]1[C@H]3OC(=O)c1ccco1 |  |  |  |  | 
16 | 2800 | 1300 | 3500 | 2900 | C=C1C(=O)[C@@]23C(=O)OC[C@]4(C=CCC(C)(C)[C@H]4C=O)[C@@H]2CC[C@@H]1[C@H]3OC(=O)c1cnccn1 |  |  |  |  | 
17 | > 10000 | > 10000 | > 10000 | > 10000 | C=C1C(=O)[C@@]23C(=O)OC[C@]4([C@@H](OS(C)(=O)=O)CCC(C)(C)[C@H]4C=O)[C@@H]2CC[C@@H]1[C@H]3O |  |  |  |  | 
18 | 3000 | 2500 | 6400 | 4200 | C=C1C(=O)[C@@]23C(=O)OC[C@]4(C=CCC(C)(C)[C@H]4C=O)[C@@H]2CC[C@@H]1[C@H]3O |  | Active | Active | inactive | inactive
19 | 950 | 1500 | 1500 | 1300 | C=C1C(=O)[C@@]23C(=O)OC[C@]4(C=CCC(C)(C)[C@H]4C=O)[C@@H]2CC[C@@H]1[C@H]3OC(=O)/C=C/c1ccccc1 |  |  |  |  | 
